Calls of active or inactive are those of the source. The calls are words filed in the database; no cut-off is given here.
Assays:
HT-29 = experiment: Cytotoxicity against human HT-29 cells after 48 hrs by MTT assay; assay type: functional, cell-based; conditions: HT-29, 48 h
In short: (§1)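 Cells grown in RPMI-1640 with 10% heat-inactivated FBS, penicillin and streptomycin, seeded at 8000–10,000 viable cells/well and left 48 h to attach. Exposed to 0.001–100 µM compound (DMSO final <0.1%) for 24 or 48 h depending on cell line. MTT (5 mg/ml in PBS) added for 4 h at 37 °C, formazan dissolved in DMSO, absorbance read at 550 nm against 690 nm. Triplicates; IC50 by nonlinear regression, mean ± SD.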

AGS = experiment: Cytotoxicity against human AGS cells after 48 hrs by MTT assay; assay type: functional, cell-based; in short: as §1
NIH3T3 [1] = experiment: Cytotoxicity against mouse NIH/3T3 cells after 48 hrs by MTT assay; assay type: cell-based; conditions: NIH3T3, 48 h; in short: as §1
Ovis aries = organism: Ovis aries; experiment: Inhibition of sheep brain tubulin polymerization at 10 uM after 15 mins
In short: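 Purified tubulin (12 µM) preincubated 15 min with compound at 10 µM final in PEM buffer (100 mM PIPES pH 6.9, 1 mM MgSO4, 1 mM EGTA), then cooled to 0 °C. GTP added to 1 mM final; assembly started by warming from 0 to 37 °C and followed by absorbance at 350 nm. Duplicate experiments; CA-4 as positive control.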

MCF7 = experiment: Cytotoxicity against human MCF7 cells after 48 hrs by MTT assay; assay type: functional, cell-based; conditions: MCF7, 48 h; in short: as §1
NIH3T3 [2] = experiment: Cell cycle arrest in mouse NIH/3T3 cells assessed as accumulation at G0/G1 phase at 50 uM after 24 hrs using propidium iodide staining by flow cytometric analysis (reference value: 39.91%); assay type: cell-based; conditions: nih3t3, 24 h
In short: (§2)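 NIH-3T3 cells treated with 25 or 50 µM for 24 h. Collected by centrifugation, fixed in 75% ethanol at 4 °C for 0.5 h, then resuspended in PBS with 0.1% Triton X-100, 10 µg/mL propidium iodide and 100 µg/mL RNase A at 37 °C for 0.5 h. DNA content read on a FACSCalibur flow cytometer. CA-4 (0.05 µM) served as positive control.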

NIH3T3 [3] = experiment: Cell cycle arrest in mouse NIH/3T3 cells assessed as accumulation at G2/M phase at 50 uM after 24 hrs using propidium iodide staining by flow cytometric analysis (reference value: 35.70%); assay type: cell-based; conditions: nih3t3, 24 h; in short: as §2
NIH3T3 [4] = experiment: Cell cycle arrest in mouse NIH/3T3 cells assessed as accumulation at G2/M phase at 25 uM after 24 hrs using propidium iodide staining by flow cytometric analysis (reference value: 35.70%); assay type: cell-based; conditions: nih3t3, 24 h; in short: as §2
NIH3T3 [5] = experiment: Cell cycle arrest in mouse NIH/3T3 cells assessed as accumulation at S phase at 50 uM after 24 hrs using propidium iodide staining by flow cytometric analysis (reference value: 24.39%); assay type: cell-based; conditions: nih3t3, 24 h; in short: as §2
NIH3T3 [6] = experiment: Cell cycle arrest in mouse NIH/3T3 cells assessed as accumulation at S phase at 25 uM after 24 hrs using propidium iodide staining by flow cytometric analysis (reference value: 24.39%); assay type: cell-based; conditions: nih3t3, 24 h; in short: as §2
NIH3T3 [7] = experiment: Cell cycle arrest in mouse NIH/3T3 cells assessed as accumulation at G0/G1 phase at 25 uM after 24 hrs using propidium iodide staining by flow cytometric analysis (reference value: 39.91%); assay type: cell-based; conditions: nih3t3, 24 h; in short: as §2

SMILES	IC50 (HT-29)	IC50 (AGS)	IC50 (NIH3T3 [1])	tubulin polymerization inhibition (active/inactive) (Ovis aries)	IC50 (MCF7)	Activity (NIH3T3 [2])	Activity (NIH3T3 [3])	Activity (NIH3T3 [4])	Activity (NIH3T3 [5])	Activity (NIH3T3 [6])	Activity (NIH3T3 [7])
COc1ccc(-c2nc(SC)sc2-c2ccccc2)c(OC)c1OC	77.9 µM	27.2 µM	22.1 µM								
COc1ccc(-c2nc(SCc3ccccc3)sc2-c2ccc([N+](=O)[O-])cc2)c(OC)c1OC	33.8 µM	13.8 µM	16.3 µM	Active	11 µM						
COc1ccc(/C=C\c2cc(OC)c(OC)c(OC)c2)cc1O [COMBRETASTATIN A4]	1.58 µM	0.064 µM	0.097 µM	Active	0.67 µM						
COc1ccc(-c2nc(SC)sc2-c2ccc(Cl)cc2)c(OC)c1OC	> 100 µM	> 100 µM	95.7 µM								
COc1ccc(-c2nc(SC)sc2-c2ccc(F)cc2)c(OC)c1OC	80.3 µM	97.8 µM	42.1 µM								
COc1ccc(-c2nc(SCc3ccccc3)sc2-c2ccc(F)cc2)c(OC)c1OC	18.5 µM	18.1 µM	41.5 µM	Active	18.5 µM						
COc1ccc(-c2nc(SCc3ccccc3)sc2-c2ccccc2)c(OC)c1OC	46 µM	38.5 µM	56.5 µM		27.3 µM						
COc1ccc(-c2nc(SCc3ccccc3)sc2-c2ccc(Cl)cc2)c(OC)c1OC	8.9 µM	15.8 µM	20.5 µM	Active	12.6 µM	15.92%	57.41%	37.64%	26.67%	28.12%	34.24%
COc1ccc(-c2nc(SC)sc2-c2ccc([N+](=O)[O-])cc2)c(OC)c1OC	45.3 µM	> 100 µM	> 100 µM								
